MrgX1 ag: human MrgX1 receptor agonism, primary screen; Q96LB2; MrgX1-HEK293 cells, Fluo-4 calcium fluorescence, agonist mode; hits give high values; B-score at 10 µM; actives 0.44% (n = 310,000); AID 588627;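 active = calcium response B-score plate-corrected fluorescence ratio at least 3 library SD, with starting fluorescence B-score inside 5 SD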
Target sequence (Q96LB2 whole entry, looked up): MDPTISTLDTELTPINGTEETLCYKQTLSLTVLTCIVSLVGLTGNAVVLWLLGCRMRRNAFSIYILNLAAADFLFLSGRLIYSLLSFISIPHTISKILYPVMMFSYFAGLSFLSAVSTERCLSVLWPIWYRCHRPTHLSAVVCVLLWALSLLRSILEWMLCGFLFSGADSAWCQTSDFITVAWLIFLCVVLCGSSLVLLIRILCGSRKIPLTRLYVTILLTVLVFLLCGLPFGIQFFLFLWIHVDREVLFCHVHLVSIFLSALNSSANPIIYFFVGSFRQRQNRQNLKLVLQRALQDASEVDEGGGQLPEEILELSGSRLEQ
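Material: HEK293 cells stably expressing human MrgX1 receptor | Quantity: 15,000 cells per well | Times: Cells plated overnight, dye loaded 0.5 h 37 °C, 0.5 h room temperature | Measured by: Kinetic Fluo-4 NW fluorescence of intracellular calcium | Control set: Positive and negative controls per plate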
RGS4 act: potentiators or activators of RGS4; HEK293 M3R/inducible RGS4, carbachol calcium flux Fluo4; hits give low values; B-score at 10 µM; actives 0.92% (n = 310,000);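 active = B-score of the integrated calcium signal more than 4 SD below the library mean, with starting fluorescence not abnormally high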;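 also: negative B-score means reduced calcium response which marks RGS4 activation or potentiation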
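test system = HEK293 cells with stable M3R and inducible RGS4 | schedule = recording 10 s baseline at 1 Hz, 100 s post-agonist | technique = Fluo4-AM (2 µM) calcium-flux fluorescence, kinetic read | measure = Agonist-evoked peak-minus-minimum fluorescence over baseline, integrated ratio, B score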
MrgX1 allo act: human MrgX1 positive allosteric modulation, primary screen | MrgX1-HEK293, Fluo-4 calcium flux, FDSS; hits give high values | actives 0.63% (n = 310,000) | AID 588675 | B-score at 10 µM | Q96LB2;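 active = plate-corrected calcium response at least 3 library SD above typical, normal starting fluorescence, not activating the receptor alone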;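 also: compound read alongside a low EC10 to EC30 dose of BAM8-22 agonist; peak minus trough fluorescence over baseline measured at the second addition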
RGS4 block: inhibitors of human RGS4 | P49798 | B-score at 10 µM | AID 463165 | HEK293 M3R/RGS4 inducible, Fluo-4 calcium flux; hits give high values; triggered by carbachol at its EC20 | actives 0.45% (n = 310,000);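 active = B-score, a plate-corrected calcium signal, over three deviations above library mean, with baseline fluorescence within five deviations of library mean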;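 also: RGS4 expression induced by doxycycline in cells with stable M3 receptor; B-score is computed from the integrated fluorescence ratio over baseline after carbachol; higher B-score means a larger calcium signal and so more RGS4 inhibition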
Target sequence (P49798 whole entry, looked up): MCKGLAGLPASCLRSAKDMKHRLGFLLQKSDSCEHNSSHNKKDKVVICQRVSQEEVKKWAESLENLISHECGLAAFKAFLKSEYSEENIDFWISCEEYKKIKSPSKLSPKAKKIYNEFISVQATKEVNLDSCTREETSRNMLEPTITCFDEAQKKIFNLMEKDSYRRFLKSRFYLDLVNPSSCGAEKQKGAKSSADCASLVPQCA
MrgX1 antagonist: blocks BAM8-22 activation of human MrgX1 receptor; Q96LB2; MRGX1-HEK293 calcium flux, Fluo-4, BAM8-22 antagonism; hits give low values; B-score at 10 µM; actives 1.3% (n = 310,000); AID 588676;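 active = calcium-response B-score plate-corrected more than 3 library SD below zero, starting fluorescence within 5 deviations, no agonist response on first addition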;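 also: peak minus trough fluorescence over baseline after final BAM8-22 challenge near maximal dose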
KCC2 mod: KCC2 (human) Cl- transport modulation; Q9H2X9; KCC2 cells, thallium flux FluoZin-2 fluorescence; B-score of Tl+ flux slope (higher = more flux/activation; lower = inhibition) at 10 µM; actives 2.2% (n = 190,000); AID 1456;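 active = thallium flux slope and its plate-corrected score both differing from the plate sample mean at a set confidence after two filtering rounds, in either direction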;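 also: slope of fluorescence scaled to starting intensity during 10 to 20 s after thallium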
KCC2 sec1: confirmation of human KCC2 transport modulators; HEK293-KCC2, thallium flux, FluoZin2 fluorescence; hits give high values; shares compounds with KCC2 mod; actives 15% (n = 3,700); normalised thallium flux (F/F0 slope) at 10 µM;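 active = thallium flux slope above the same plate's solvent-only control mean plus 3 SD; inconclusive = the two replicate wells disagree; inactive = no significant difference from solvent-only control wells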
KCC2 bumet counter: thallium flux despite bumetanide block in KCC2 cells, secondary assay 3. shares compounds with KCC2 mod. HEK293-KCC2 + bumetanide/ouabain, thallium flux FluoZin2; hits give high values. normalized thallium flux at 10 µM. actives 49% (n = 3,700). AID 1714;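 active = thallium entry rate above the same plate's blocked-transporter control wells by more than 3 SD; inconclusive = the two repeat wells disagree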;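 also: raw slope of fluorescence over initial fluorescence between 10 and 20 s after thallium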
KCC2 sec2: KCC2 (human) modulation, second secondary assay; shares compounds with KCC2 mod; HEK293-KCC2, thallium flux FluoZin2 fluorescence; actives lie on both sides; F/F0 rise rate, 10–20 s post-thallium; normalized thallium flux at 10 µM; actives 23% (n = 3,700); AID 1715;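 active = thallium flux slope more than 3 SD above or below the plate's solvent-only control mean, mostly below; inconclusive = the two repeat wells disagreed; inactive = no significant shift from solvent-only controls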;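 also: raw slope with 0.1% DMSO as baseline and bumetanide as block control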
HEK293 Tl flux: counter-screen for KCC2 modulators: effect in parental HEK293 cells; AID 1716; shares compounds with KCC2 mod; actives 46% (n = 3,700); thallium flux FluoZin2, ouabain; baseline-ratio fluorescence slope, 10–20 s after thallium; thallium flux rate (normalised fluorescence) at 10 µM;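 active = thallium flux rate significantly above the same plate's solvent-only control wells, beyond their mean plus 3 SD; inconclusive = the two replicate wells gave conflicting results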
KCC2 retest ouab: modulates human KCC2 on retest with ouabain. shares compounds with KCC2 mod. HEK293-KCC2, thallium flux FluoZin2 fluorescence; bidirectional: low = inhibitor, high = activator. raw Tl+ flux slope (below DMSO = inhibition, above = activation) at 10 µM. actives 48% (n = 3,700). AID 1717;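 active = thallium flux slope beyond 3 SD from same-plate DMSO control mean in most replicates, usually higher, sometimes lower; inconclusive = repeat tests gave conflicting results; inactive = no significant difference from controls in most replicates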;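 also: slope of initial-normalized fluorescence between seconds 10 and 20 after thallium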
HEK counter2: counter-screen for KCC2 modulators: effect in parental HEK293 cells. thallium flux slope at 10 µM. thallium flux FluoZin-2 fluorescence slope. shares compounds with KCC2 mod. actives 33% (n = 3,700);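 active = thallium flux slope above the same plate's solvent-control mean plus 3 SD in both duplicate wells; inconclusive = duplicate wells that disagreed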;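 also: run without ouabain in cells lacking the KCC2 cotransporter; slope of fluorescence scaled to its starting value between 10 and 20 s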
Numbers without * were called inactive; i = inactive; ? = inconclusive; · = no result given. The list is not random: actives were taken first. Their share in the collection is about 4.7%.

SMILES | MrgX1 ag | RGS4 act | MrgX1 allo act | RGS4 block | MrgX1 antagonist | KCC2 mod | KCC2 sec1 | KCC2 bumet counter | KCC2 sec2 | HEK293 Tl flux | KCC2 retest ouab | HEK counter2
O=C(CN(Cc1ccc(F)cc1)C(=O)CNS(=O)(=O)c1ccccc1)NCc1ccco1 | i | i | i | i | i | · | · | · | · | · | · | ·
CCCn1c(-c2ccc(F)cc2)n[nH]c1=S | i | i | i | i | i | 0.17 | · | · | · | · | · | ·
O=C(O)CC(NC(=O)Cc1ccc(Cl)cc1)c1ccco1 (configuration not stated) | i | i | i | i | i | -3.4* | 0.018 | 0.0042 | 0.031 | 0.0077 | 0.016 | 0.011
COc1cccc(-c2nc(NCCN3CCOCC3)c3ccccc3n2)c1O | i | i | i | i | i | -0.041 | 0.01 | 0.0072 | 0.033 | 0.0078 | 0.021 | ?
O=C(NNC(=O)c1csc(-c2cnccc2C(F)(F)F)n1)c1ccc(C(F)(F)F)cc1 | i | i | i | i | i | 5.9* | ? | 0.041* | 0.028 | 0.013* | ? | ?
Cc1csc(NC(=O)CSc2ccc(-c3ccccn3)nn2)n1 | i | i | i | i | i | -4.9* | 0.017 | 0.0048 | 0.023* | ? | 0.012* | 0.0099
O=C(NCCSc1ncc(-c2ccc(F)cc2)[nH]1)c1ccc2c(c1)OCO2 | i | i | i | i | i | · | · | · | · | · | · | ·
CCOC(=O)C1CCCN(C(=O)CCCn2nc(C)n3c(cc4sccc43)c2=O)C1 (configuration not stated) | i | i | i | i | i | -4.2* | 0.009 | 0.0088* | 0.033 | 0.007 | 0.021 | 0.011
COc1ccc(C)cc1NC(=O)CCNC(=O)Cn1cnc2ccccc2c1=O | i | i | i | i | i | · | · | · | · | · | · | ·
CCc1ccccc1NNC(=O)c1snnc1C | i | i | i | i | i | 5* | 0.0099 | 0.0084* | 0.033 | 0.0069 | 0.022 | 0.01
Cc1nn(C)c(C)c1/C=C1/SC(=S)NC1=O | i | i | i | i | i | -4* | 0.01 | 0.0056 | 0.026* | 0.0079 | 0.014* | 0.011
CCCNS(=O)(=O)c1cccc(C(=O)OCc2cc(=O)oc3cc(OC)ccc23)c1 | i | i | i | i | i | · | · | · | · | · | · | ·
O=C(Nc1ccc(Nc2ccccc2)cc1)c1ccc(Br)o1 | i | i | i | i | i | -5.7* | ? | 0.0048 | 0.03 | 0.0067 | 0.013* | ?
Cc1cccn2c(NC(=O)c3ccccc3F)c(-c3ccccc3)nc12 | i | i | i | i | i | · | · | · | · | · | · | ·
O=c1c2cc(Br)ccc2[nH]c(=S)n1Cc1cccnc1 | i | i | i | i | i | 5.4* | ? | 0.025* | 0.034 | 0.014* | 0.029 | 0.012*

High-throughput results as filed in PubChem.
